The values that follow come from ChEMBL document CHEMBL4007452, “Discovery of an Orally Selective Inhibitor of Signal Transducer and Activator of Transcription 3 Using Advanced Multiple Ligand Simultaneous Docking” (J Med Chem, 2017).

The target in data set [1] is T1, Signal transducer and activator of transcription 3 (Homo sapiens, UniProt P40763). The settings on record: 2.5 to 5 uM.
Data set [2] has as its target Epidermal growth factor receptor (Homo sapiens) (UniProt P00533). The data set can be described thus: Inhibition of EGFR in human MDA-MB-231 cells assessed as reduction in p-Akt level at 2.5 to 5 uM after 12 hrs by immunoblot analysis. In kind it is cell-based. In a few lines: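 MDA-MB-231 cells at 60–80% confluence were treated 12 h with 10% FBS at 2.5-10 µM or 2.5-5 µM, against a DMSO control. Whole-cell lysates were immunoblotted, with bands quantified as percent of control.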

In data set [3] the test system is Rattus norvegicus. The data set can be described thus: Apparent volume of distribution in Sprague-Dawley rat plasma at 10 mg/kg, po measured after 24 hrs by UPLC analysis. To be noted: in vivo. In kind it is ADME, organism-based. In a few lines: (§1)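 Rat plasma sampled from 2 min to 24 h after a single i.v. (1 mg/kg) or p.o. (10 mg/kg) dose. Parameters were derived from the concentration-time profiles. The bioanalytical method was validated to FDA guidelines for selectivity, linearity, LLOQ, accuracy, precision, recovery, matrix effect and stability.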

The test system of data set [4] is Rattus norvegicus. The data set can be described thus: AUMC (0 to t) in Sprague-Dawley rat plasma at 10 mg/kg, po measured after 24 hrs by UPLC analysis. In kind it is ADME, organism-based. The settings on record: in vivo. The method in brief: as §1
The nature of data set [5]: Antiproliferative activity against human UW426 cells after 24 hrs by MTT assay. In kind it is functional, cell-based. To be noted: UW426, 24 h. In a few lines: (§2)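 Cells were seeded at 3000 per well and incubated 24 h at 37 °C. Compounds were added in triplicate with 10% FBS: 0.1-10 or 0.1-20 µM for cancer lines, 3.125-400 µM for MCF-10A. Viability was read by MTT absorbance at 595 nm, with IC50 fitted from the curves. DMSO stocks were 20 mM.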
For orientation: Formazan colour is commonly taken as a measure of viable cells.

Data set [6] in a line: Antiproliferative activity against human UW288-1 cells after 24 hrs by MTT assay. In kind it is functional, cell-based. The settings on record: UW288-1, 24 h. The method in brief: as §2
A further data set has as its system Mus musculus. In words: Toxicity in BALB/c nude mouse xenografted with human MDA-MB-231 cells assessed as liver damage at 2.5 to 10 mg/kg, po qd administered for 32 days by H&E staining based light microscopy. In kind it is organism-based. To be noted: in vivo, 768 h. The method in brief: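 6-week-old female athymic SPF BALB/c nude mice received 5 x 10^6 MDA-MB-231 cells s.c. in the flank. Oral treatment began once tumors reached about 100 mm3, with 8 mice per group and a saline vehicle control. […] Treatment lasted 32 days. Heart, liver, spleen, lung and kidney were fixed 48 h in 10% neutral-buffered formaldehyde, paraffin-embedded, cut at 5 µm, H&E-stained and examined by light microscopy.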
Background: Xenograft models place foreign cells or tissue in a host animal.

Data set [7] deals with T2, Signal transducer and activator of transcription 1-alpha/beta (Homo sapiens) (UniProt P42224).
T2 sequence (whole entry): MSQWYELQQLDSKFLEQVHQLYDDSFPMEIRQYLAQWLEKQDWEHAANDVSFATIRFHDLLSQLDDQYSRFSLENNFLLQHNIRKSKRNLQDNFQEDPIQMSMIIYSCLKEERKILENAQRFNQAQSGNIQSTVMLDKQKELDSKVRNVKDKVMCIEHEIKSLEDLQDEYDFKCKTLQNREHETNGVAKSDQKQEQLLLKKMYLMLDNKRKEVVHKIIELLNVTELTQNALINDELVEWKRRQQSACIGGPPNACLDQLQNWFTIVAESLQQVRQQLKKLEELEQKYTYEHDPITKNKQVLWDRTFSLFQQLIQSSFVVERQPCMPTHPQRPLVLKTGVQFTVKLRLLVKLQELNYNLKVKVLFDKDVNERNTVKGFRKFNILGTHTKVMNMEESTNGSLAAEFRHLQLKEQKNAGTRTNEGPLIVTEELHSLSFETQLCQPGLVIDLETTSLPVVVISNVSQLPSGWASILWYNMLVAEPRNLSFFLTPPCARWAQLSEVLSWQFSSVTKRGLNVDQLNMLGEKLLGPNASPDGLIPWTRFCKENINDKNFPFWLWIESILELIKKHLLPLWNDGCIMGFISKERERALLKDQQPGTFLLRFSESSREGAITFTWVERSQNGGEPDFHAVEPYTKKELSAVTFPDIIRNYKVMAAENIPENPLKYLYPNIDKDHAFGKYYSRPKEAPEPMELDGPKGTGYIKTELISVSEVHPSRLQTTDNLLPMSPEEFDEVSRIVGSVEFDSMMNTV
The data set can be described thus: Inhibition of STAT1 in human MDA-MB-231 cells assessed as reduction in IFN-gamma-induced STAT1 phosphorylation at 2.5 to 5 uM preincubated for 2 hrs followed by IFN-gamma stimulation measured after 30 mins by Western blot analysis. In kind it is cell-based. The method in brief:
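MDA-MB-231 cells were allowed to adhere overnight, then serum-starved. They were pretreated 2 h with 2.5-5 µM compound or DMSO and stimulated with IFN-γ (50 ng/mL). Cells were harvested after 30 min and immunoblotted for P-STAT1(Y701) and T-STAT1.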

For data set [8], the target named is T1, Signal transducer and activator of transcription 3. The data set can be described thus: Binding affinity to fluorescently labeled STAT3 (unknown origin) by MST-analysis. The method in brief:
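Labeled STAT3 protein held constant at 10-20 nM, titrated against up to 16 serial dilutions of unlabeled inhibitor. […] Protein was dye-labeled and freed of excess dye within 45 min. Equal volumes were mixed, loaded into glass capillaries and read by microscale thermophoresis.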

In data set [9] the target is T2, Signal transducer and activator of transcription 1-alpha/beta (Homo sapiens). In words: Inhibition of STAT1 in human MDA-MB-231 cells assessed as reduction in IFN-gamma-induced STAT1-STAT1 DNA binding activity at 2.5 to 10 uM preincubated for 2 hrs followed by IFN-gamma stimulation measured after 30 mins by EMSA. In kind it is cell-based. In a few lines:
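Serum-starved MDA-MB-231 cells were preincubated with compound, stimulated with IFN-γ 50 ng/mL, and then nuclear extracts were taken for EMSA with biotin-labeled probe.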
Background: In EMSA bound probe runs differently from free probe, usually more slowly.

Data set [10] in a line: Apparent volume of distribution in Sprague-Dawley rat plasma at 1 mg/kg, iv measured after 24 hrs by UPLC analysis. In kind it is ADME, organism-based. The settings on record: read-out: Vz. In a few lines: as §1
For a further data set, the system named is MDA-MB-231. The data set can be described thus: Anticancer activity against human MDA-MB-231 cells xenografted in BALB/c nude mouse assessed as reduction in tumor volume at 2.5 mg/kg, po qd administered for 32 days. In kind it is functional. Also noted: scale not given: the % may be the effect or the level left. In a few lines: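 Female athymic BALB/c nude mice, 6 weeks old, bearing s.c. flank MDA-MB-231 xenografts (5 x 10^6 cells). Dosing began at about 100 mm3 tumor volume; 8 mice per group, one tumor each. Drug was given orally in saline, with a saline vehicle control, for 32 days. Caliper L and W measured every other day; volume = 0.5236×L×W².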

The nature of data set [11]: Tmax in Sprague-Dawley rat plasma at 1 mg/kg, iv measured after 24 hrs by UPLC analysis. In kind it is ADME, organism-based. In a few lines:
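Rats dosed i.v. or p.o. Plasma concentrations followed from 2 min to 24 h after dosing. The bioanalytical method was validated to FDA guidelines for selectivity, linearity, LLOQ, accuracy, precision, recovery, matrix effect and stability.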

For data set [12], the target named is T1, Signal transducer and activator of transcription 3. To be noted: 5 uM.

Structures are written as SMILES. Activity calls are given as the source filed them. No cut-off for these calls is given here.

T1 sequence (P40763 whole entry): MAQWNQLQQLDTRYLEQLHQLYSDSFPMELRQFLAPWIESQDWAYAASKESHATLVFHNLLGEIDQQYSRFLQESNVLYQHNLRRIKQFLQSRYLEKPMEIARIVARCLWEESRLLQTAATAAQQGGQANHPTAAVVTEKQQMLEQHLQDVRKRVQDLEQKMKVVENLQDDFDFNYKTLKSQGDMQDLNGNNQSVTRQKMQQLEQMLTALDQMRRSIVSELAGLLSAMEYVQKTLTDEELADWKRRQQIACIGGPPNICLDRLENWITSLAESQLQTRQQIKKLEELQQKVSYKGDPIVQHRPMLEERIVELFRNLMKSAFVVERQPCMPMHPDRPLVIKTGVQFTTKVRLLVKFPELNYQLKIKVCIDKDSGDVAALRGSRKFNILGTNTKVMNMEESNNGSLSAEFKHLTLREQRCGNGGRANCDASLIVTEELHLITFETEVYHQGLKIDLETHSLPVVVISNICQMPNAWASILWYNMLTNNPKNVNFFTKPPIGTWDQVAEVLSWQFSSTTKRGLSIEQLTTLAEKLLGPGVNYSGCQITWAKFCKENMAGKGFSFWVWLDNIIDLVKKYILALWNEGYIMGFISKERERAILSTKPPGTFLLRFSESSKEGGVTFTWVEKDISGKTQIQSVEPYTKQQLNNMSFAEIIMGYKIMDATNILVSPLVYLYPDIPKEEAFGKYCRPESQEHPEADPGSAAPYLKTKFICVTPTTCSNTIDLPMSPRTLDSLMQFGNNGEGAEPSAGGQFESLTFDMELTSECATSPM
Sequence of Epidermal growth factor receptor (Homo sapiens) (P00533 whole entry): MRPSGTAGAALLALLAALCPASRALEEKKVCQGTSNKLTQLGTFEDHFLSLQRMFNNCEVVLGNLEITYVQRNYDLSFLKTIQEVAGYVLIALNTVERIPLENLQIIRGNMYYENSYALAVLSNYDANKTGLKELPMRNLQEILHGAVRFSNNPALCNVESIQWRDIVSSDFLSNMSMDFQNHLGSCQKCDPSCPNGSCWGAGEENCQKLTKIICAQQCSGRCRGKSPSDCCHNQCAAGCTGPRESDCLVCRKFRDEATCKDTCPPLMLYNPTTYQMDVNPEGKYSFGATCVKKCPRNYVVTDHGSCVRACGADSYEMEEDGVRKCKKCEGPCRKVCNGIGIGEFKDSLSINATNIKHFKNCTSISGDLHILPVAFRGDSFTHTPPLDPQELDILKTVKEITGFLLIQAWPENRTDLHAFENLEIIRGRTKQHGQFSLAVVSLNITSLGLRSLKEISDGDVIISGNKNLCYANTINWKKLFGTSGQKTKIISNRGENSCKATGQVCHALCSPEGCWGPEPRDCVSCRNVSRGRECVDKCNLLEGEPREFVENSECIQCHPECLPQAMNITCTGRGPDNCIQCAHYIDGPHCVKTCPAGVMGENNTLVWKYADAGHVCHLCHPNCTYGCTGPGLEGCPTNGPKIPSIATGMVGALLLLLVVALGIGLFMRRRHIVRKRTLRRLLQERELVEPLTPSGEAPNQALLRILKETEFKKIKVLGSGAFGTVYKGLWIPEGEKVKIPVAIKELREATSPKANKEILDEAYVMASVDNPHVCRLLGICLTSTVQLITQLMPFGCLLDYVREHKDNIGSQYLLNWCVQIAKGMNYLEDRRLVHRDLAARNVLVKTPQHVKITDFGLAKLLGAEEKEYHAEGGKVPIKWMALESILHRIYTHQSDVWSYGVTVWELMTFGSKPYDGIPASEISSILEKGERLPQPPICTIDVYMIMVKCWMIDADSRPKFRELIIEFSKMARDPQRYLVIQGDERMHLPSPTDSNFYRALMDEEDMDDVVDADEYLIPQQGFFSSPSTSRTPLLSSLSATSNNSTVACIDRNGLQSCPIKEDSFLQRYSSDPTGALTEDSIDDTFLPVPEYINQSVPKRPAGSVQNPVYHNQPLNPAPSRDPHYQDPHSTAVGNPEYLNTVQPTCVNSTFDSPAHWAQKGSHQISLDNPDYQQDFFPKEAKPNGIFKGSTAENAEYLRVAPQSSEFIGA

Usually IC50 stands for the concentration needed to halve the response being measured. By Ki is commonly meant the equilibrium dissociation constant of an inhibitor or competing ligand from its target. As usually defined, the Tmax is the time at which the peak concentration occurs. With `NS(=O)(=O)c1cccc2c1C(=O)C=C(Nc1ccccc1N1CCNCC1)C2=O`, in data set [1], the inhibition result was “Active”. The inhibition result in data set [2], in data set [7] and in data set [9] was “inactive” in each case. In addition, the Vz in the data set with Rattus norvegicus [3] was found to be 32.0925 L/kg. Further, the AUMCt in the data set on Rattus norvegicus [4] is 1622.6 hr2.ng/ml. Besides, the figures for the half-maximal inhibitory concentration (IC50) in data set [5] and in data set [6] were 1200 nM and 2800 nM, respectively. The results for the Activity result in the data set with Mus musculus and in the data set with MDA-MB-231 were “Non-Toxic” and 53%, respectively. This molecule also gave an inhibitory constant (Ki) in [8] of 2420 nM. Further, in data set [10], the Vd came to 4.94 L/kg. Besides, in data set [11], the Tmax was found to be 1.98 min. The inhibition entry in data set [12] is “Tde”.
